Like-named read-outs stand apart in the source and are kept apart here.

The target of data set [1] is T1, ACOX-1.1 (Caenorhabditis elegans, UniProt O62140).
T1 sequence (O62140 1-674): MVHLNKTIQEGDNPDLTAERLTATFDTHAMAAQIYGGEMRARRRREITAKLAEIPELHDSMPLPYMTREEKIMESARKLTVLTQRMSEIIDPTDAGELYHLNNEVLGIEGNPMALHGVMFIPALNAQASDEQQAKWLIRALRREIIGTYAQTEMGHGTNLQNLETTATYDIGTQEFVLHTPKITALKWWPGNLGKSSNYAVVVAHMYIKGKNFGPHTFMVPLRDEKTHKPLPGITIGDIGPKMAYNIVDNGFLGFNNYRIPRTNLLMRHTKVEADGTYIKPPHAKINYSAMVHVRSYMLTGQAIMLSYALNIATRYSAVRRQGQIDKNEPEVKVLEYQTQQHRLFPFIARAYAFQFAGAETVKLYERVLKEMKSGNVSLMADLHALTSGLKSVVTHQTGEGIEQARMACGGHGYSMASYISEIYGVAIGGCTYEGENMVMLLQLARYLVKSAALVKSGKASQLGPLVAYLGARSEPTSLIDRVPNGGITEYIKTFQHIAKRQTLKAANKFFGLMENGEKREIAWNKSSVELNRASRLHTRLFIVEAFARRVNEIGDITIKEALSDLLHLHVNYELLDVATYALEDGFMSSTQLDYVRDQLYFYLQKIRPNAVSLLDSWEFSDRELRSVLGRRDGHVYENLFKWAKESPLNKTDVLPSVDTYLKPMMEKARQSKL
Put plainly: Enzyme-coupled kinetic assay, wild-type ACOX-1.1 as purified. The conditions noted are these: for rescue of the time-dependent decrease in enzymatic activity: incubation with FAD plus nucleotide, compared with ATP. Format: biochemical, C. elegans.

In data set [2] the target is T2, apo ACOX-1.1 (Caenorhabditis elegans, UniProt O62140).
T2 sequence (O62140 1-674): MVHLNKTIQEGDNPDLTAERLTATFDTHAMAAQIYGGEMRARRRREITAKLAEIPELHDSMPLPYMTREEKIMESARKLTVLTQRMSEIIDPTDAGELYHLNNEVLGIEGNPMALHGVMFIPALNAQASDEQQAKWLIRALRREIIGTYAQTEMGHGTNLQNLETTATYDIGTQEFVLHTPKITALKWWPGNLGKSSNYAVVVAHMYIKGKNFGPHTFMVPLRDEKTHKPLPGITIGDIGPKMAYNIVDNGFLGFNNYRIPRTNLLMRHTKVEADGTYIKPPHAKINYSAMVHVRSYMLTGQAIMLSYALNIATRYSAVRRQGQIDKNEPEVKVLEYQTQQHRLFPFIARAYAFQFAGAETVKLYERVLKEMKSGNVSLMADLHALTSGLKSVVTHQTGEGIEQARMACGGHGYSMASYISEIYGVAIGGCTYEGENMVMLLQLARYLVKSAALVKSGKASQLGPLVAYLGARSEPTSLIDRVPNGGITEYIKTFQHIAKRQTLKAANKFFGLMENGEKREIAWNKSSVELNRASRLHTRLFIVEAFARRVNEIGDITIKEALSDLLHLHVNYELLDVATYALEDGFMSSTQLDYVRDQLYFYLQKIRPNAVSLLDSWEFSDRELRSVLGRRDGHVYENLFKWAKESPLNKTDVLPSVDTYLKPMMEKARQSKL
Put plainly: Enzyme-coupled kinetic assay, wild-type apo ACOX-1.1. Format: biochemical, C. elegans.

In data set [3] the target is T3, ACOX-1.1(R343Q) (Caenorhabditis elegans, UniProt O62140, R343Q).
T3 sequence (O62140 1-674 R343Q): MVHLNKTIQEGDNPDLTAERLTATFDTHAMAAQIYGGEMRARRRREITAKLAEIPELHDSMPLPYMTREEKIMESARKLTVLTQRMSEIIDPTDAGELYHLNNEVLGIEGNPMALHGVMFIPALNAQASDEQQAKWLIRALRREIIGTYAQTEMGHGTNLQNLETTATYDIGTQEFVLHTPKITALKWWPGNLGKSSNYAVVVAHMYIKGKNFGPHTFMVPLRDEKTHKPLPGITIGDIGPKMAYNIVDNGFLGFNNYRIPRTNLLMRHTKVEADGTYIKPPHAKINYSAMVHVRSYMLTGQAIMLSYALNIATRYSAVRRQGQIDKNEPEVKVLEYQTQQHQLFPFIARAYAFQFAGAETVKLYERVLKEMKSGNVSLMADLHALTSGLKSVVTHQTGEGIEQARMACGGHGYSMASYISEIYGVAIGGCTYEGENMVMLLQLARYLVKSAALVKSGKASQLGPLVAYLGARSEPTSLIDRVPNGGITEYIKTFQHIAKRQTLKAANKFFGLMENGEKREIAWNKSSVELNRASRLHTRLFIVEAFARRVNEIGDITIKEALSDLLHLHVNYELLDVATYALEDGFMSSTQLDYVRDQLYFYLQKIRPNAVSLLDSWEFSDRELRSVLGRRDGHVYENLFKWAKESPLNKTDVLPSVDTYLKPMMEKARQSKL
Put plainly: Enzyme-coupled kinetic assay, ACOX-1.1. Format: biochemical, C. elegans.

In data set [4] the target is T2, apo ACOX-1.1. Put plainly: FAD and ATP dissociation constants by fluorescence polarization. It counts as binding, C. elegans. Background: Fluorescence polarisation rises when a labelled molecule tumbles more slowly, as on binding a larger partner.
The target in data set [5] is T1, ACOX-1.1. Description: FAD koff rate by fluorescence polarization. Format: binding, C. elegans. The following applies: read-out: koff of FAD. In a few lines: (§1)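 FAD-bound, non-dialyzed enzyme at 5 μM was run in triplicate. FAD fluorescence anisotropy was recorded in polarization mode on a plate reader over 1 h, with 5 μM FAD alone as the gain/focus control. koff was obtained by fitting to a dissociation kinetics equation. Preparations were 46% (wild type) and 66% (E434A) FAD-bound per dimer.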

The target of data set [6] is T4, ACOX-1.1(R343A) (Caenorhabditis elegans, UniProt O62140, R343A).
T4 sequence (O62140 1-674 R343A): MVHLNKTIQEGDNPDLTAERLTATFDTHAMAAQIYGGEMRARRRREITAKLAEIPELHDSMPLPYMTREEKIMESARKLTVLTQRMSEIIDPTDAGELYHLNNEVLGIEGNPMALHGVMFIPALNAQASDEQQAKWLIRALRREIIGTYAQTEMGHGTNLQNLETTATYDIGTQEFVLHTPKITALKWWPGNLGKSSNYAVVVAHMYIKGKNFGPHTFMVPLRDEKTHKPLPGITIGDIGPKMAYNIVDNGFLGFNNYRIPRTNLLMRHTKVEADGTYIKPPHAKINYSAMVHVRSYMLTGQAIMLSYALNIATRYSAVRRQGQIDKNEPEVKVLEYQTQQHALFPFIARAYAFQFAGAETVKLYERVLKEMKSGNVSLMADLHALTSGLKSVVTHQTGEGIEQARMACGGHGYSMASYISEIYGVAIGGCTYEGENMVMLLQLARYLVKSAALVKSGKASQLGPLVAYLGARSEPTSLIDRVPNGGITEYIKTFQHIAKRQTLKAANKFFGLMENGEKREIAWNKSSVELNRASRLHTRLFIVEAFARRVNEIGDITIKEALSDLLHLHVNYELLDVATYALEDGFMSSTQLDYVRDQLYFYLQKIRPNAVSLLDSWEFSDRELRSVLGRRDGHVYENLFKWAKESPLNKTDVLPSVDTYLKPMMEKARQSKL
Put plainly: Enzyme-coupled kinetic assay, ACOX-1.1. It counts as biochemical, C. elegans.

Data set [7] concerns ACOX-1.1(E434A). Put plainly: FAD koff rate by fluorescence polarization. It counts as binding, C. elegans. In a few lines:
as §1

Data set [8] concerns the molecule itself. Description: SEC. (In general: In gel filtration, larger molecules generally elute earlier.)

Regarding `Nc1nc2c(ncn2[C@@H]2O[C@H](COP(=O)(O)OP(=O)(O)OP(=O)(O)O)[C@@H](O)[C@H]2O)c(=O)[nH]1` [GTP], the “rescue of the time-dependent decrease in enzymatic activity” value (shortened to “rescue of the time-dependent decrease”) in data set [1] is reported as “None of these nucleotides are able to rescue the time-dependent decrease in enzymatic activity as well as ATP”.

`Nc1ncnc2c1ncn2[C@@H]1O[C@H](COP(=O)(O)OP(=O)(O)O)[C@@H](O)[C@H]1O` [ADP]: the “rescue of the time-dependent decrease” value in data set [1] is listed as “None of these nucleotides are able to rescue the time-dependent decrease in enzymatic activity as well as ATP”.

For `Nc1ncnc2c1ncn2[C@H]1C[C@H](O)[C@@H](COP(=O)(O)OP(=O)(O)OP(=O)(O)O)O1` [deoxy-ATP], the “rescue of the time-dependent decrease” value in data set [1] is given as “None of these nucleotides are able to rescue the time-dependent decrease in enzymatic activity as well as ATP”.

In general, EC50 refers to the concentration needed to bring the measured effect to its halfway point. Usually Kd stands for the concentration at which binding is half-saturated. For orientation: koff means a measure of how fast the partners let go of each other. As for `Cc1cc2nc3c(=O)[nH]c(=O)nc-3n(C[C@H](O)[C@H](O)[C@H](O)COP(=O)(O)OP(=O)(O)OC[C@H]3O[C@@H](n4cnc5c(N)ncnc54)[C@H](O)[C@@H]3O)c2cc1C` [FAD], the EC50 is 0.385 µM in data set [2] (EC50 for FAD (high-affinity site), 350 μM ATP, 95% CI: 358–476 nM); 13 µM in data set [2] (lower EC50 for FAD, absence of ATP, 95% CI: 6.1–27.5 μM); 177 µM in data set [2] (read-out: EC50 for FAD (low-affinity site), estimated, 350 μM ATP, 95% CI: 74–203 μM); > 1000 µM in data set [3]; > 1000 µM in data set [6]. In addition, the Kd in data set [4] (KD of ACOX-1.1 for FAD, in the presence of ATP (350 μM)) is ~0.45 µM. In data set [4] (in the absence of ATP), the “KD of ACOX-1.1 for FAD” value is on record as “could not be measured because it is too high”. Further, the koff in data set [5] is 0.000536 s⁻¹. The “FAD needed to obtain a similar amount of rescue with FAD alone” value in data set [1] (no ATP) is recorded as “at least 100 μM”. The “time in which about half of the bound FAD is lost” value in data set [7] (ACOX-1.1(E434A)) is reported as “about half of the bound FAD is lost in an hour”. Also, in data set [7] (catalytic mutant ACOX-1.1(E434A), 5 μM), the “koff of FAD” value amounted to 0.0002 s⁻¹.

As for `Nc1ncnc2c1ncn2[C@@H]1O[C@H](COP(=O)(O)O)[C@@H](O)[C@H]1O` [AMP], the “rescue of the time-dependent decrease” value in data set [1] is “None of these nucleotides are able to rescue the time-dependent decrease in enzymatic activity as well as ATP”.

B1: ACOX-1.1(H396G) (enzyme, C. elegans, UniProt O62140 1-674, looked up)
chain: MVHLNKTIQEGDNPDLTAERLTATFDTHAMAAQIYGGEMRARRRREITAKLAEIPELHDSMPLPYMTREEKIMESARKLTVLTQRMSEIIDPTDAGELYHLNNEVLGIEGNPMALHGVMFIPALNAQASDEQQAKWLIRALRREIIGTYAQTEMGHGTNLQNLETTATYDIGTQEFVLHTPKITALKWWPGNLGKSSNYAVVVAHMYIKGKNFGPHTFMVPLRDEKTHKPLPGITIGDIGPKMAYNIVDNGFLGFNNYRIPRTNLLMRHTKVEADGTYIKPPHAKINYSAMVHVRSYMLTGQAIMLSYALNIATRYSAVRRQGQIDKNEPEVKVLEYQTQQHRLFPFIARAYAFQFAGAETVKLYERVLKEMKSGNVSLMADLHALTSGLKSVVTGQTGEGIEQARMACGGHGYSMASYISEIYGVAIGGCTYEGENMVMLLQLARYLVKSAALVKSGKASQLGPLVAYLGARSEPTSLIDRVPNGGITEYIKTFQHIAKRQTLKAANKFFGLMENGEKREIAWNKSSVELNRASRLHTRLFIVEAFARRVNEIGDITIKEALSDLLHLHVNYELLDVATYALEDGFMSSTQLDYVRDQLYFYLQKIRPNAVSLLDSWEFSDRELRSVLGRRDGHVYENLFKWAKESPLNKTDVLPSVDTYLKPMMEKARQSKL
As usually defined, the stoichiometry N is a count of units in the complex or per binding partner. Turning to B1, in data set [8], the “stoichiometry N” value worked out at 2.

B2: ACOX-1.1(R536E) (enzyme, C. elegans, UniProt O62140 1-674, looked up)
chain: MVHLNKTIQEGDNPDLTAERLTATFDTHAMAAQIYGGEMRARRRREITAKLAEIPELHDSMPLPYMTREEKIMESARKLTVLTQRMSEIIDPTDAGELYHLNNEVLGIEGNPMALHGVMFIPALNAQASDEQQAKWLIRALRREIIGTYAQTEMGHGTNLQNLETTATYDIGTQEFVLHTPKITALKWWPGNLGKSSNYAVVVAHMYIKGKNFGPHTFMVPLRDEKTHKPLPGITIGDIGPKMAYNIVDNGFLGFNNYRIPRTNLLMRHTKVEADGTYIKPPHAKINYSAMVHVRSYMLTGQAIMLSYALNIATRYSAVRRQGQIDKNEPEVKVLEYQTQQHRLFPFIARAYAFQFAGAETVKLYERVLKEMKSGNVSLMADLHALTSGLKSVVTHQTGEGIEQARMACGGHGYSMASYISEIYGVAIGGCTYEGENMVMLLQLARYLVKSAALVKSGKASQLGPLVAYLGARSEPTSLIDRVPNGGITEYIKTFQHIAKRQTLKAANKFFGLMENGEKREIAWNKSSVELNRASELHTRLFIVEAFARRVNEIGDITIKEALSDLLHLHVNYELLDVATYALEDGFMSSTQLDYVRDQLYFYLQKIRPNAVSLLDSWEFSDRELRSVLGRRDGHVYENLFKWAKESPLNKTDVLPSVDTYLKPMMEKARQSKL
As for B2, the “stoichiometry N” value in data set [8] was 2.

Source of the values: PMC12334608 (Nature Communications, 2025).
